Experimental data as given in ChEMBL document CHEMBL3045796, “Neonicotinoid insecticides: molecular features conferring selectivity for insect versus mammalian nicotinic receptors” (J Agric Food Chem, 2000).

Assays:
[1] = Retention time under basic conditions using 20 mM Na2HPO4 (pH9.9)/MeOH (1:1) mobile phase by HPLC method; type: physicochemical; settings: buffer, pH 9.9
How it was run: (§1)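 Reversed-phase HPLC at a flow rate of 0.7 mL/min, with a void volume of 2.46 min. Each retention time is the mean of three runs under that mobile-phase condition.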

[2] = Retention time under acidic conditions using H20/MeOH mobile phase containing 0.1% TFA (1:1) by HPLC method; type: physicochemical; how it was run: as §1
[3] = Retention time under neutral conditions using H20/MeOH (1:1) mobile phase by HPLC method; type: physicochemical; how it was run: as §1
[4] = target: Neuronal acetylcholine receptor subunit alpha-4 (Mus musculus, UniProt O70174); assay: Inhibition of [3H]nicotine binding to alpha4 nicotinic acetylcholine receptor in Mus musculus (mouse) M10 cells co-expressing beta2 nicotinic acetylcholine receptor subunits; type: cell-based
Chain of Neuronal acetylcholine receptor subunit alpha-4 (O70174 whole entry): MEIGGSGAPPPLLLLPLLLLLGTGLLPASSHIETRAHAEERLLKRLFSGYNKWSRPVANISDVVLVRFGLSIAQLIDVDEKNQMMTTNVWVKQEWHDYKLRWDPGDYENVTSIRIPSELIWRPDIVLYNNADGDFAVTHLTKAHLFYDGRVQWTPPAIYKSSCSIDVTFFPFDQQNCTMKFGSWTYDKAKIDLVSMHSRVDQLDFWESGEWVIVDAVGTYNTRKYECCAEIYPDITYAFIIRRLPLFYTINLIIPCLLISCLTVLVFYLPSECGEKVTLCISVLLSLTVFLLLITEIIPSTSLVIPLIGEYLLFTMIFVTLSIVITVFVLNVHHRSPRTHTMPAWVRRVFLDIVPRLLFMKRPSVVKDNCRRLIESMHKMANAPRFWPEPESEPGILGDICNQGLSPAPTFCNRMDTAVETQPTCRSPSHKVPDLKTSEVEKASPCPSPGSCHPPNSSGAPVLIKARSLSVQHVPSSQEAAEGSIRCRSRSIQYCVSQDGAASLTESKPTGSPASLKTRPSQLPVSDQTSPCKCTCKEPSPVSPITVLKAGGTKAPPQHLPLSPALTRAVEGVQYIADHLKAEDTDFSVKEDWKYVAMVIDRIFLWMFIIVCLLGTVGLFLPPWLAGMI

[5] = target: Neuronal acetylcholine receptor subunit alpha-3 (Homo sapiens, UniProt P32297); assay: Inhibition of [3H]nicotine binding to alpha3 nicotinic acetylcholine receptor in Homo sapiens (human) SH-SY5Y cells co-expressing beta2beta4alpha5 Nicotinic acetylcholine receptor subunits; type: cell-based
Chain of Neuronal acetylcholine receptor subunit alpha-3 (P32297 whole entry): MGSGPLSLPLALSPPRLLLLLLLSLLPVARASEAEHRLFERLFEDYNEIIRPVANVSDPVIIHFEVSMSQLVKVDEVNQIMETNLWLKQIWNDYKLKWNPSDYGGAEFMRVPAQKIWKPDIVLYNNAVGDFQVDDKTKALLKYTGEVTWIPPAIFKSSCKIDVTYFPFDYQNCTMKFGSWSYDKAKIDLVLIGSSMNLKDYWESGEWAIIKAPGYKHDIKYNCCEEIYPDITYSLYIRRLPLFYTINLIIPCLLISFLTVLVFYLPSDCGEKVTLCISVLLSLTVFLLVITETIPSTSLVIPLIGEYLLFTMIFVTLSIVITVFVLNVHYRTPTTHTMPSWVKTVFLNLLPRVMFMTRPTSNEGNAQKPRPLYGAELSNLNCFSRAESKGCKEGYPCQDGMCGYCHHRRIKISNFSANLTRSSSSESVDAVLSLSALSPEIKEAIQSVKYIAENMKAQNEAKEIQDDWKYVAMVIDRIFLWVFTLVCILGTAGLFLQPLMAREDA

[6] = Toxicity in ip dosed Mus musculus (mouse); type: organism-based; settings: in vivo
[7] = target: T1, Acetylcholine receptor subunit beta-like 2 (Drosophila melanogaster, UniProt P25162); assay: Inhibition of [3H]IMI binding to Drosophila melanogaster neuronal acetylcholine receptor
T1 sequence (P25162 whole entry): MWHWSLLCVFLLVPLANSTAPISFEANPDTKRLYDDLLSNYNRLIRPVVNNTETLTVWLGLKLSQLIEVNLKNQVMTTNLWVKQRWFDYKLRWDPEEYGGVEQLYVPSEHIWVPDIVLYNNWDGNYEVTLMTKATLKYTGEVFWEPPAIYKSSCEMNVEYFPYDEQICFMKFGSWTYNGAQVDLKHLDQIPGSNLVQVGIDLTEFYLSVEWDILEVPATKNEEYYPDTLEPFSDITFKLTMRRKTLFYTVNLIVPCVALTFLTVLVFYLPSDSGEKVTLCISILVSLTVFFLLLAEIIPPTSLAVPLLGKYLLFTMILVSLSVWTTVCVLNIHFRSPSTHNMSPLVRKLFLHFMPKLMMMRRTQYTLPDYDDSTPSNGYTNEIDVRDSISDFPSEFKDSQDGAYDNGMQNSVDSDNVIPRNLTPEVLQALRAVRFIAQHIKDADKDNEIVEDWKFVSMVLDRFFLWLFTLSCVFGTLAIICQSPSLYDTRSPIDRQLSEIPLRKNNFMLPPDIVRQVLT

[8] = target: Neuronal acetylcholine receptor subunit alpha-7 (Homo sapiens, UniProt P36544); assay: Inhibition of [125I]alpha-BGT binding to alpha7 nicotinic acetylcholine receptor in Homo sapiens (human) SH-SY5Y cells
Chain of Neuronal acetylcholine receptor subunit alpha-7 (P36544 whole entry): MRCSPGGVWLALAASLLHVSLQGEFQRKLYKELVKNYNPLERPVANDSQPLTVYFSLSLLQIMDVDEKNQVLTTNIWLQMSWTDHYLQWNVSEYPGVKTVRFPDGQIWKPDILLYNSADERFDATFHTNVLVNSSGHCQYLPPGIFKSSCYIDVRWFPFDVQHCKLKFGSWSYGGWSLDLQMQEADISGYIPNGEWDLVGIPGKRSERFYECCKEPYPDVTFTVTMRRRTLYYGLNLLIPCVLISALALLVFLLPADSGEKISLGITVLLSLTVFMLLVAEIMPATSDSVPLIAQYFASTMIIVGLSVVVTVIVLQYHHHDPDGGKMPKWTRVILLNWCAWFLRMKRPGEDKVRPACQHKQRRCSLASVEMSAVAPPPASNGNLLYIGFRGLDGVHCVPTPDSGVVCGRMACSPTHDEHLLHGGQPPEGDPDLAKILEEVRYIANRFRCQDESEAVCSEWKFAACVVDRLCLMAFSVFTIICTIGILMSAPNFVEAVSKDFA

[9] = target: Acetylcholine receptor subunit alpha (Homo sapiens, UniProt P02708+P07510+P11230+Q07001); assay: Inhibition of [125I]alpha-BGT binding to alpha1 nicotinic acetylcholine receptor in Homo sapiens (human) TE671 cells co-expressing gammaalpha1deltabeta1 nicotinic acetylcholine receptor subunits
Chain of Acetylcholine receptor subunit alpha (P02708 whole entry, one chain of several): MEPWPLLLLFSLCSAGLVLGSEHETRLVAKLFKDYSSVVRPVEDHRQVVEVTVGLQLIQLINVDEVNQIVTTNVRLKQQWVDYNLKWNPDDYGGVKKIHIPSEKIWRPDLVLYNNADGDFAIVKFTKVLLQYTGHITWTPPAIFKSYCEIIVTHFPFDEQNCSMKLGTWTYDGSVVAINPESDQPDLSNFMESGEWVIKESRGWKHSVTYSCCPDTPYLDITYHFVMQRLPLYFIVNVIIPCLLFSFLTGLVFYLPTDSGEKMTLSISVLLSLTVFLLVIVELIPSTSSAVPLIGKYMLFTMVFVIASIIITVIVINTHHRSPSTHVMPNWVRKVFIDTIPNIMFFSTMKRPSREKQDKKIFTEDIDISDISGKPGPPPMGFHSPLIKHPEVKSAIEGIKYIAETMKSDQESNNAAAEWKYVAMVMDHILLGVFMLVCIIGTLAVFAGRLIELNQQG

Musca domestica = assay: Toxicity against Musca domestica (house fly) dosed with compound through intra-thoracic injection pre-treated with 100 ug/g metabolic detoxification inhibitor O-propyl O-(2-propynyl)phenylphosphonate; type: functional
[10] = target: Acetylcholine receptor subunit alpha (Homo sapiens) (UniProt P02708); assay: Inhibition of […] binding to alpha1 nicotinic acetylcholine receptor in Homo sapiens (human) TE671 cells co-expressing gammaalpha1deltabeta1 nicotinic acetylcholine receptor at >300 uM; type: cell-based; settings: TE-671
Chain of Acetylcholine receptor subunit alpha (Homo sapiens) (P02708 whole entry): as the sequence (P02708 whole entry, one chain of several) above

SMILES | Retention_time [1] [min] | Retention_time [2] [min] | Retention_time [3] [min] | IC50 [4] [nM] | IC50 [5] [nM] | LD50 [6] [mg/kg] | IC50 [7] [nM] | IC50 [8] [nM] | IC50 [9] [nM] | LD50 (Musca domestica) [mg/kg] | inhibition [10] [%]
O=[N+]([O-])NC1=NCCN1Cc1ccc(Cl)nc1 [IMIDACLOPRID] | 4.82 | 4.87 | 4.84 | 2600 | 14000 | 40 | 4.6 | 270000 | > 300000 | – | –
O=[N+]([O-])/C=C1/NCCCN1Cc1ccc(Cl)nc1 | – | – | – | 80 | 180 | 10 | 0.37 | 1000 | 81000 | 0.08 | –
N#C/N=C1\SCCN1Cc1ccc(Cl)nc1 [THIACLOPRID] | 6.05 | 6.07 | 6.06 | 860 | – | 25 | 2.7 | 100000 | 120000 | 0.03 | –
N=C1SCCN1Cc1ccc(Cl)nc1 [DESCYANOTHIACLOPRID] | 4.23 | 2.84 | 3 | 4.4 | – | 0.7 | 200 | 6000 | 6000 | > 5 | –
CN1CCC[C@H]1c1cccnc1 [NICOTINE] | 11.23 | 3.16 | 3.18 | – | – | 6 | 4000 | – | 21000 | > 50 | –
N=c1sccn1Cc1ccc(Cl)nc1 | 4.21 | 2.98 | 3.02 | 1.4 | – | 0.7 | 185 | 4000 | 8000 | > 5 | –
O=[N+]([O-])/N=C1\NCCN1Cc1ccc(Cl)nc1 [IMIDACLOPRID] | – | – | – | – | – | – | – | – | – | 0.02 | 39
Clc1ccc(C2CC3CCC2N3)cn1 (racemic) [EPIBATIDINE] | – | – | – | 0.037 | – | 0.06 | 430 | 31 | 160 | > 25 | –
N=C1NCCN1Cc1ccc(Cl)nc1 [DESNITROIMIDACLOPRID] | 4.24 | 2.8 | 2.9 | 8.2 | 14 | 6 | 1530 | 9900 | 11000 | > 5 | –
